IDH1 R132H inh – IDH1 R132H (human) inhibition; O75874; AID 624101; 70,000 compounds, 0.18% hits; inhibition, % at 10 µM; IDH1 R132H reductase, diaphorase/resazurin fluorescence, 60 min; in the data active = inhibition above about 34%; inconclusive = no clear call, values can overlap the other calls; inactive = below about 11%;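 note: 0% = DMSO and 100% = no enzyme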
GASC1 inh – inhibitors of human demethylase GASC-1 KDM4C. inhibition, % at 12.5 µM. Q9H3R0. 96,000 compounds, 0.15% hits. AID 720574. GST-KDM4C 2-372, H3K9me3 peptide, LANCE TR-FRET;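 active = mean replicate inhibition above about 25%, with at least 55% of replicates also reaching it, limit read from the data, passing the limit was not always enough; inconclusive = only one of those two conditions met; inactive = neither condition met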
Target sequence (Q9H3R0 2-372 limits assumed): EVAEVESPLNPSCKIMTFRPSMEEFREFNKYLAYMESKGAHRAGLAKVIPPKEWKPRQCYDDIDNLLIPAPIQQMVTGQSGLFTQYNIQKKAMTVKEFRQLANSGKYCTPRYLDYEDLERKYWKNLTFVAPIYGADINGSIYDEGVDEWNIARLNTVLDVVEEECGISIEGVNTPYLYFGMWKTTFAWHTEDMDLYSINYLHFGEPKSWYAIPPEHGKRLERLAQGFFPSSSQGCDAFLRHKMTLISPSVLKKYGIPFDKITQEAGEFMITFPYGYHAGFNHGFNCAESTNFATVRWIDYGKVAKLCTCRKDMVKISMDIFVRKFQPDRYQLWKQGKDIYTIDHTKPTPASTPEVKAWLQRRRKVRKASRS
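material = GST-tagged GASC-1 (JMJD2C) catalytic fragment, aa 2-372 | amount = enzyme final amount 10 nM | medium = HEPES buffer, pH 7.5, plus ascorbate | also added = H3K9me3 peptide substrate, Fe(II), 2-oxoglutarate | dosing = single dose | times = 30 min demethylation and 1 h detection at room temperature | detection = LANCE TR-FRET | read-out basis = Fall in 671/618 emission ratio as inhibition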
Pf Dd2 growth – blocks growth of Plasmodium falciparum Dd2 parasites | P. falciparum Dd2 growth, SYBR Green, 72 h; hits give low values | activity change, % at 10 µM | 94,000 compounds, 2.3% hits; in the data active = activity change below about -80%; inconclusive = no clear call, values can overlap the other calls
T cruzi growth-1 – inhibitors of T. cruzi proliferation; T. cruzi beta-gal in NIH3T3, GalScreen luminescence, 90 h; inhibition, % at 8.34 µM; 77,000 compounds, 5.9% hits;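 active = mean inhibition above about 93%, with at least 55% of replicates each passing it, limit read from the data, passing the limit was not always enough; inconclusive = only one of those two conditions holds; inactive = neither condition holds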
T cruzi growth-2 – blocks T. cruzi growth in NIH3T3 host cells; shares compounds with T cruzi growth-1; T. cruzi beta-gal in NIH3T3, GalScreen luminescence, 90 h; inhibition, % at 8.35 µM; 5,600 compounds, 72% hits;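 active = mean replicate inhibition above about 95% and at least 55% of replicates individually reaching it, limit read from the data; inconclusive = only one of the two criteria is met; inactive = neither criterion is met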
T cruzi growth-3 – inhibitors of T. cruzi proliferation; shares compounds with T cruzi growth-1; T. cruzi beta-gal in NIH3T3, GalScreen luminescence, 90 h; inhibition, % at 2.09 µM; 5,600 compounds, 21% hits;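 active = mean inhibition above about 95%, with at least 55% of replicates also reaching it, limit read from the data; inconclusive = meets just one of the two conditions; inactive = meets neither condition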;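 note: plate controls were neutral control median for no effect and positive control median for full effect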
NIH3T3 tox – kills mouse NIH/3T3 fibroblasts | NIH/3T3 viability, CellTiter-Glo ATP luminescence, 90 h | 5,600 compounds, 14% hits | AID 651742 | shares compounds with T cruzi growth-1 | cytotoxicity (signal decrease), % at 8.35 µM;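 active = mean signal decrease across replicates above about 35% based on untreated-well scatter, with enough replicates individually passing, limit read from the data; inconclusive = no rule stated though some were filed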;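 note: 0% = median of neutral control wells and 100% = median of positive control wells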
NIH3T3 tox 2 – cytotoxicity in mouse NIH/3T3 fibroblasts. shares compounds with T cruzi growth-1. AID 651744. inhibition, % at 24.9 µM. NIH/3T3 viability, CellTiter-Glo ATP luminescence, 90 h. 5,600 compounds, 56% hits;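 active = mean loss of cell viability signal at or above a set limit, and enough replicates individually reaching it; inconclusive = meets only the mean limit or only the replicate share; inactive = meets neither condition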;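 note: 0% = median of neutral control wells and 100% = median of positive control wells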
* = called active by the depositor; ? = inconclusive; . = no result shown. In the library only some 5.9% were active in any assay of this set; here they are far more common.

SMILES | IDH1 R132H inh | GASC1 inh | Pf Dd2 growth | T cruzi growth-1 | T cruzi growth-2 | T cruzi growth-3 | NIH3T3 tox | NIH3T3 tox 2
N#C[C@@H]1[C@H](c2ccc(C3=CCCCC3)cc2)[C@@H](CO)N1S(=O)(=O)c1ccccc1 | . | 0 | -14 | 38 | . | . | . | .
CCN(C[C@H]1N[C@H](CO)[C@H]1c1ccc(C2=CCCC2)cc1)C(=O)c1ccncc1 | . | -1 | -62 | 104* | -13 | -4 | -14 | 20
CCC(=O)N(C)C[C@@H]1Oc2cc(C#CC3CCCCC3)ccc2S(=O)(=O)N([C@@H](C)CO)C[C@H]1C | . | -1 | -65 | 114* | 98* | 54 | 18 | 80*
C[C@@H]1CN([C@@H](C)CO)C(=O)c2cc(NC(=O)C3CCCCC3)ccc2O[C@@H](C)CCCCO[C@H]1CN(C)Cc1ccc(Cl)c(Cl)c1 | 0 | 2 | -80 | 88 | . | . | . | .
COc1cccc(-c2cnc3c(c2)C(=O)N([C@H](C)CO)C[C@H](C)[C@H](CN(C)Cc2ccccc2)O3)c1 | -2 | -1 | -1 | 16 | . | . | . | .
C[C@@H]1CCCCO[C@H](CN(C)Cc2ccc3c(c2)OCO3)[C@@H](C)CN([C@H](C)CO)C(=O)c2cc(NC(=O)Nc3ccc4c(c3)OCO4)ccc2O1 | 0 | 1 | 10 | ? | 110* | -16 | -14 | 3
CS(=O)(=O)N(CC(=O)NC1CCCCC1)c1ccc(F)c(Cl)c1 | 0 | . | . | . | . | . | . | .
Cc1cc(C(=O)Nc2cccc3c2O[C@H](CN(C)C)[C@H](C)CN([C@@H](C)CO)C3=O)n(C)n1 | . | 1 | 11 | ? | 26 | -16 | 6 | 2
COc1ccc(NC(=O)Nc2ccc3c(c2)C(=O)N([C@@H](C)CO)C[C@@H](C)[C@H](CN(C)C(=O)Nc2ccc(F)cc2)OCCCC[C@H](C)O3)cc1 | 0 | -1 | -4 | . | . | . | . | .
Cc1ccccc1S(=O)(=O)N1CCCCN2[C@@H](CO)[C@@H](c3ccc(C#CCN(C)C)cc3)[C@@H]2C1 | . | 3 | -53 | 99* | 107* | 89 | ? | 103*
C[C@H]1CN([C@@H](C)CO)C(=O)Cc2cc(NC(=O)c3ccncc3)ccc2O[C@H]1CN(C)Cc1ccc(Oc2ccccc2)cc1 | 0 | -2 | 13 | 97* | 98* | 48 | 33 | 104*
O=C(CN1C(=O)c2ccccc2C1=O)Nc1ccc(S(=O)(=O)N2CCCCCC2)cc1 | 0 | . | . | . | . | . | . | .
C[C@H](CO)N1C[C@H](C)[C@@H](CN(C)S(=O)(=O)c2ccccc2)OCCCC[C@H](C)Oc2ccc(NS(=O)(=O)c3ccc(Cl)cc3)cc2C1=O | . | 25 | -4 | 114* | 101* | 67 | 30 | 9
C[C@H](CO)N1C[C@H](C)[C@@H](CN(C)S(=O)(=O)c2ccccc2)OCCCC[C@H](C)Oc2ccc(NC(=O)Nc3ccc(C(F)(F)F)cc3)cc2C1=O | 1 | 0 | -43 | 87 | . | . | . | .
COc1cccc(NC(=O)CSC2CC(=O)N(c3cc(C)cc(C)c3)C2=O)c1 (stereo not given) | 0 | . | . | . | . | . | . | .
COCC#Cc1cnc2c(c1)C(=O)N([C@@H](C)CO)C[C@@H](C)[C@H](CN(C)Cc1ccc(-c3ccccc3)cc1)O2 | . | 0 | -44 | 120* | 109* | 62 | 46* | 106*
COCC(=O)N1CC[C@H]2[C@H](CO)Nc3ccc(-c4ccc(C#N)cc4)cc3[C@H]21 | . | -4 | -22 | 74 | . | . | . | .
O=C(CSc1nnc(-c2ccccc2F)n1-c1ccc(Cl)cc1)Nc1ccc(F)cc1F | 0 | . | . | . | . | . | . | .
Cc1ccc(-c2ccc3c(c2)O[C@H](CN(C)C(=O)C2CCCCC2)[C@H](C)CN([C@H](C)CO)S3(=O)=O)cc1 | . | -2 | -29 | 121* | 96* | ? | 29 | 105*
CC(C)CC#Cc1ccc2c(c1)O[C@H](CN(C)Cc1cncnc1)[C@H](C)CN([C@@H](C)CO)S2(=O)=O | -10 | -1 | -3 | 50 | . | . | . | .
C[C@H](NC(=O)C[C@H]1C=C[C@H](NC(=O)C2CCOCC2)[C@H](CO)O1)c1ccccc1 | 0 | 0 | 2 | 98* | -13 | -77 | -3 | -14
CCOC(=O)C1=C(C)NC(c2ccccc2)=C(C(=O)OCc2ccc([N+](=O)[O-])cc2)C1C#Cc1ccccc1 (stereo not given) | 1 | . | . | . | . | . | . | .
COCC(=O)N1CC[C@@H]2[C@@H](CO)N(C)c3ccc(-c4cccc(OC)c4)cc3[C@@H]21 | . | 1 | 1 | 97* | 108* | 76 | 9 | 2
Cc1ccc(S(=O)(=O)NCC(=O)Nc2ccc(F)cc2F)cc1 | 0 | . | . | . | . | . | . | .
COCC#Cc1cnc2c(c1)C(=O)N([C@H](C)CO)C[C@H](C)[C@@H](CN(C)Cc1ccc(-c3ccccc3)cc1)O2 | . | 0 | -68 | 80 | . | . | . | .
SMILES | IDH1 R132H inh | GASC1 inh | Pf Dd2 growth | T cruzi growth-1 | T cruzi growth-2 | T cruzi growth-3 | NIH3T3 tox | NIH3T3 tox 2
O=C(C[C@H]1CC[C@H]2[C@@H](COC[C@H](O)CN2C(=O)c2ccccc2F)O1)NCc1ccc(-c2ccccc2)cc1 | . | -2 | -55 | . | . | . | . | .
CN1c2ccc(-c3cccc(C#N)c3)cc2[C@@H]2[C@@H](CCN2S(=O)(=O)c2ccccc2F)[C@H]1CO | . | 0 | -57 | 46 | . | . | . | .
C[C@H](CO)N1C[C@H](C)[C@H](CN(C)S(=O)(=O)c2ccc(F)cc2)Oc2cc(C3=CCCCC3)ccc2S1(=O)=O | . | -1 | -64 | 118* | 101* | 105* | 46* | 62*
Cc1ccc(-c2ccc3c(c2)O[C@@H](CN(C)S(C)(=O)=O)[C@H](C)CN([C@H](C)CO)S3(=O)=O)cc1 | 0 | -2 | -44 | 102* | 4 | -31 | 20 | 72*
C[C@H]1CN([C@@H](C)CO)C(=O)c2cc(C3=CCCC3)cnc2O[C@H]1CN(C)C(=O)Nc1ccc(C(F)(F)F)cc1 | . | 2 | -35 | 52 | . | . | . | .
C[C@@H]1CN([C@@H](C)CO)C(=O)c2cc(NS(=O)(=O)c3ccc(Cl)cc3)ccc2O[C@@H](C)CCCCO[C@H]1CN(C)Cc1ccncc1 | . | 2 | -7 | ? | 102* | 38 | -12 | 16
C[C@@H]1CCCCO[C@H](CN(C)S(=O)(=O)c2ccc(Cl)cc2)[C@H](C)CN([C@@H](C)CO)C(=O)c2cc(NC(=O)C3CCCCC3)ccc2O1 | . | 0 | -80 | 108* | 103* | 84 | -8 | 24
C[C@@H]1CCCCO[C@@H](CN(C)Cc2ccc(C(F)(F)F)cc2)[C@H](C)CN([C@H](C)CO)C(=O)c2cc(NC(=O)c3ccncc3)ccc2O1 | -4 | -1 | -72 | 109* | 103* | 56 | 13 | 103*

Assay outcomes: PubChem, Broad Institute
